Screening data (PubChem BioAssay)
KCNQ1 inh: blocks the human KCNQ1 potassium channel. 310,000 tested, 1.3% active. P51787. CHO-K1 KCNQ1, FluxOR thallium flux fluorescence; hits give high values. B-score at 10 µM;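 active = compounds whose thallium flux B-score, printed positive for inhibition, exceeds three library SD while starting fluorescence stays within three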;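 also: channel opened by potassium depolarization with thallium stimulus after 20 min compound exposure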
hERG protect: compounds protecting human hERG from proarrhythmic drug block | Q12809 | CHO-hERG, FluxOR thallium flux, dofetilide IC70 present | activation (rescue from dofetilide block), less the hit threshold, % at 10 µM | 310,000 tested, 0.51% active | AID 1511;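 active = activation above the mean of controls blocked by dofetilide plus 5 SD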;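 also: thallium influx through hERG after potassium depolarization seen as dye fluorescence rise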
Target sequence (Q12809 whole entry, looked up): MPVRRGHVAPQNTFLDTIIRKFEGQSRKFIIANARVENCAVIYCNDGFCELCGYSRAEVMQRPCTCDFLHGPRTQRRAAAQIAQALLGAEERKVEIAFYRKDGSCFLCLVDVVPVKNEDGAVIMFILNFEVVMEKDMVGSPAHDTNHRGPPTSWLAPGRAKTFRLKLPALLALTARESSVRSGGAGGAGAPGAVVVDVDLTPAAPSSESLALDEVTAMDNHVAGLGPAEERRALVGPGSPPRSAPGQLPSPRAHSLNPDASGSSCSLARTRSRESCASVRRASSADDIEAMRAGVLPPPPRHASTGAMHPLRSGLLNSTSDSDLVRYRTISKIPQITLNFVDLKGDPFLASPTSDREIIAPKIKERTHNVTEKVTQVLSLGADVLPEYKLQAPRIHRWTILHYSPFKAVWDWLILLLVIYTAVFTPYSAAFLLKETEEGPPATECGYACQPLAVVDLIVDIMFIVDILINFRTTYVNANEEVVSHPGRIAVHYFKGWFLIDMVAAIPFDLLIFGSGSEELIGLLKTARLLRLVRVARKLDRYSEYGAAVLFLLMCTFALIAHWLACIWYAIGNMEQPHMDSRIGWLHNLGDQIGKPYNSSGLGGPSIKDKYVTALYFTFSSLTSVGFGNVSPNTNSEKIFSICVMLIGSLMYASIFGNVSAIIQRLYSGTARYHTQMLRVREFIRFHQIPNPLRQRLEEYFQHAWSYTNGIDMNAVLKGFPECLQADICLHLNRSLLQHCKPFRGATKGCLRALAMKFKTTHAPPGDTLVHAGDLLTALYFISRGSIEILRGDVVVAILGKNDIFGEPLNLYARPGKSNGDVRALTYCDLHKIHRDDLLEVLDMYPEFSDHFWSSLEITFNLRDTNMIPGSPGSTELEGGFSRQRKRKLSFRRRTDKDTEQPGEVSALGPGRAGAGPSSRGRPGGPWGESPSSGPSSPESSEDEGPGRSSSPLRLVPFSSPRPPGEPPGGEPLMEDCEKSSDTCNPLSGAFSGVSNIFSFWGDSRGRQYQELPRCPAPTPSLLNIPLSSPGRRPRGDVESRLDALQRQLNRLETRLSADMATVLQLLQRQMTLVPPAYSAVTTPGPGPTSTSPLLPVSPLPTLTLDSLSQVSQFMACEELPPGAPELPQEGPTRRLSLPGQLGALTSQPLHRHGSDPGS
KCNK9 block: human KCNK9 channel inhibition. Q9NPC2. B-score at 10 µM. HEK293 KCNK9, FluxOR thallium flux fluorescence; hits give low values. 310,000 tested, 1.2% active;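 active = ratio B-score over 3 SD below the library mean, with starting fluorescence within 5 SD of its mean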;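 also: negative B-score means less thallium flux so channel inhibition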
KCNK3 inh: human KCNK3 channel inhibition, primary screen; O14649; CHO-KCNK3 thallium flux, FluxOR fluorescence; hits give low values; B-score at 10 µM; 340,000 tested, 0.84% active; AID 602410;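 active = B-score under library mean minus 4 SD, starting fluorescence ratio at most library mean plus 5 SD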;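 also: more negative B-score means stronger inhibition of thallium flux through KCNK3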
KCNQ1 act: human KCNQ1 channel potentiation or activation; P51787; CHO-K1 KCNQ1, thallium flux FluxOR fluorescence; hits give high values; B-score at 10 µM; 310,000 tested, 0.35% active; AID 2648;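 active = fluorescence ratio B-score, a plate-corrected score, at least three library SD, with initial intensity B-score within 5 SD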
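Material: CHO-K1 cells stably expressing KCNQ1. Medium: assay buffer for compound exposure, DMSO matched across wells. Reagent: K+/Tl+ depolarizing stimulus. Compound dosing: single-concentration screen. Times: 37 °C overnight plating, 90-min dark dye load, 20-min compound pretreatment. Technique: FluxOR Tl+ flux fluorescence.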
KCNK3 confirm: human KCNK3 channel inhibition, confirmation assay. shares compounds with KCNK3 inh. CHO-KCNK3 thallium flux, FluxOR fluorescence; 0% buffer, 100% carvedilol maximal block. ratio percent of control, % at 10 µM. 2,400 tested, 99% active. AID 651638;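 active = ratio percent of control, averaged over triplicates, above buffer control mean plus 5 SD, cut at about 64% in these data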;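 also: ratio is the fluorescence rise from min to max over baseline after thallium stimulus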
KCNK3 noninduced: activity in cells without induced KCNK3 expression. shares compounds with KCNK3 inh. 2,400 tested, 40% active. thallium flux ratio (lower = more inhibition) at 10 µM. non-induced KCNK3 parental cells, FluxOR thallium flux; hits give low values;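 active = thallium flux ratio, averaged over three wells, more than 5 SD below the buffer control mean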;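 also: host cells are CHO cells without KCNK3 induction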
Numbers stand for hits; 0 = inactive; - = no result shown. Most compounds without a hit are left out; they make up all but 3.1% or so of the library.

SMILES | KCNQ1 inh | hERG protect | KCNK9 block | KCNK3 inh | KCNQ1 act | KCNK3 confirm | KCNK3 noninduced
Cc1ccccc1NC(C)C(=O)N/N=C/c1ccccc1OCc1cccc(Br)c1 (stereo not drawn) | 0 | 0 | 0 | -11 | 0 | 92 | 0.16
CN(C)S(=O)(=O)c1cccc(NC(=O)Cc2ccc(Cl)cc2)c1 | 0 | 0 | 0 | 0 | 0 | - | -
O=Nc1onc(-c2ccc([N+](=O)[O-])cc2)c1NO | 0 | 0 | 0 | 0 | 0 | - | -
COc1ccc(C)cc1NC(=O)c1cccc(C(=O)Nc2cc(C)ccc2OC)c1 | 0 | 0 | -8 | -11 | 0 | 106 | 0
Cc1ccccc1-n1nnnc1SCc1csc(-c2ccccc2)n1 | 0 | 0 | 0 | -11 | 0 | 105 | 0
CCn1nnc(NC(=O)COc2ccc(C3CCCCC3)cc2)n1 | 0 | 0 | 0 | -9.7 | 0 | 94 | 0.16
COc1cccc(C(=O)NCCSCc2ccccc2Cl)c1 | 0 | 0 | 0 | -9.8 | 0 | 99 | 0
C/C(=N\Nc1nc(N2CCCCC2)nc(N2CCOCC2)n1)c1ccccc1O | 0 | 0 | 0 | -9.1 | 0 | 104 | 0
CCCN(CCC)CCNC(=O)c1cc2c(-c3ccccc3F)nn(C)c2s1 | 0 | 0 | 0 | 0 | 0 | - | -
C/C(=N\NC(=O)C1(C)CC1(Br)Br)c1cccc(NC(=O)c2ccc(C)o2)c1 (stereo not drawn) | 0 | 0 | 0 | -9.6 | 0 | 108 | 0.14
O=C(Cc1ccccc1F)Nc1nc(-c2ccc(F)cc2)cs1 | 0 | 0 | 0 | -11 | 0 | 126 | 0
O=C(c1ccco1)N1CCN(C2c3ccccc3-c3ccccc32)CC1 | 0 | 0 | 0 | 0 | 0 | - | -
Oc1ccccc1C1Nc2cccc3cccc(c23)N1 | 0 | 0 | 0 | 0 | 0 | - | -
COc1ccc(OC)c(-c2csc(NC(=O)Cc3cc(OC)c(OC)c(OC)c3)n2)c1 | 0 | 0 | 0 | 0 | 0 | - | -
CCCCNc1ncnc2c1nnn2Cc1ccccc1Cl | 0 | 0 | 0 | 0 | 0 | - | -
Cc1ccc(C2=NS(=O)(=O)N(C)C(C(=O)Nc3ccc4c(c3)OCO4)=C2)cc1 | 0 | 0 | -6.7 | -10 | 0 | 122 | 0.14
Cc1ccc(CN2CCN(/N=C/c3ccc(Cl)c([N+](=O)[O-])c3)CC2)cc1 | 0 | 0 | 0 | -8.7 | 0 | 121 | 0
CCc1cc2c(=O)n(Cc3ccco3)c(SCC(=O)NC3CCS(=O)(=O)C3)nc2s1 (stereo not drawn) | 0 | 0 | 0 | 0 | 0 | - | -
FC(F)Sc1ccc(NC(=S)NC2CCCC2)cc1 | 0 | 0 | 0 | -11 | 0 | 113 | 0
O=c1c(-c2ccc(Cl)cc2)c[nH]n1-c1ccccc1 | 0 | 0 | 0 | 0 | 0 | - | -
COc1cccc(C(=O)Nc2cccc(NC(=O)c3ccccc3Cl)c2)c1 | 0 | 0 | 0 | -12 | 0 | 96 | 0
CC1=CC2=NC(=O)/C(=C\c3cc(C)n(-c4cccc(Cl)c4)c3C)C(=N)N2O1 | 0 | 0 | 0 | 0 | 0 | - | -
COc1cc(CN(C)Cc2cc(=O)oc3cc(C)c(Cl)cc23)ccc1OC(F)F | 0 | 0 | 0 | -10 | 0 | 106 | 0
COCCOC(=O)C1=C(C)N=C2SCCC(=O)N2C1/C=C/c1ccccc1 (stereo not drawn) | 0 | 0 | 0 | -13 | 0 | 105 | 0.16
CCc1ccc(N2CC(C(=O)N/N=C/c3cc([N+](=O)[O-])ccc3O)CC2=O)cc1 (stereo not drawn) | 0 | 0 | 0 | -9.1 | 0 | 91 | 0
SMILES | KCNQ1 inh | hERG protect | KCNK9 block | KCNK3 inh | KCNQ1 act | KCNK3 confirm | KCNK3 noninduced
CCC(C(=O)Nc1ccccc1F)n1nc(C)c2c(C)n(-c3ccccc3)nc2c1=O (stereo not drawn) | 0 | 0 | 0 | -12 | 0 | 89 | 0
CC1(C)C[C@H](O)[C@@]23C[C@@H](OC2=O)[C@]2(C)C(=CCC4[C@@]5(C)CC[C@H](O)C(C)(C)C5CC[C@]42C)[C@@H]3C1 (stereo partly drawn) | 0 | 0 | 0 | - | 0 | - | -
COc1ccc(Cl)cc1NC(=O)CN(C)C(=O)c1sc2ccccc2c1Cl | - | - | - | -12 | - | 112 | 0
Cc1cc2oc(=O)cc(CN(C)Cc3ccccc3)c2cc1C(C)C | 7 | 0 | 0 | -8.9 | 0 | 99 | 0.14
COc1cccc(-n2c(N)cc(=O)nc2SCC(=O)N2CCN(c3ccccc3)CC2)c1 | 0 | 0 | 0 | 0 | 0 | - | -
Cc1ccc2c(c1)N(C(=O)CCC(=O)NC1CCN(Cc3ccccc3)CC1)CC(C)O2 (stereo not drawn) | 0 | 0 | 0 | 0 | 0 | - | -
COc1ccccc1/C=N/NC(=O)c1cccc(NC(=O)c2ccccc2Cl)c1 | 0 | 0 | -7.1 | -9.5 | 0 | 100 | 0
COc1ccccc1CNC(=O)COC(=O)/C=C/c1ccc2c(c1)OCO2 | - | - | - | 0 | - | - | -
COc1ccc(C2=C(CN(C)C)C(c3ccccc3)c3ccccc3O2)cc1 (stereo not drawn) | 0 | 0 | 0 | 0 | 0 | - | -
CCCN=C1N(CC)C[C@@H]2[C@@H]3C(=O)N(Cc4ccccc4)C(=O)[C@@H]3[C@](Cc3ccccc3)(C(=O)OC)N12 | - | - | - | 0 | - | - | -
CCCCC1=NN(C(=O)c2cccnc2)C(O)(C(F)(F)F)C1 (stereo not drawn) | 0 | 0 | 0 | 0 | 0 | - | -
O=C(NCCOc1ccccc1)c1cc(S(=O)(=O)N2CCOCC2)ccc1F | 0 | 0 | 0 | 0 | 0 | - | -
S=C(NC1CCCCC1)N1CCN(c2ccccn2)CC1 | 0 | 0 | 0 | 0 | 0 | - | -
CCCCOc1ccc(C2C3CN(C(=O)OCC)CC=C3C(C#N)=C(N)C2(C#N)C#N)cc1OC (stereo not drawn) | 0 | 0 | 0 | 0 | 0 | - | -
Cc1cc(C)c2sc(N(CCN(C)C)C(=O)c3c(F)cccc3F)nc2c1 | 0 | 0 | 0 | -9.1 | 0 | 116 | 0
Cc1ccc(C)c(N2CCN(S(=O)(=O)c3ccc4c(c3)NC(=O)CS4)CC2)c1 | 0 | 0 | 0 | -9.4 | 0 | 85 | 0
CCC1=NN(C(=O)c2ccc(C)cc2)C(O)(c2ccc(Br)cc2)C1 (stereo not drawn) | 0 | 0 | 0 | 0 | 0 | - | -
Cc1cccc(-c2noc(CN(C(=O)c3c(-c4ccccc4Cl)noc3C)C(C)C)n2)c1 | - | - | - | -12 | - | 113 | 0
Cc1ccc(S(=O)(=O)N(C)C)cc1NC(=O)CN1CCN(Cc2ccccc2)CC1 | 0 | 0 | 0 | 0 | 0 | - | -
CCn1c(SCc2cccc(OC)c2)nc2ccccc2c1=O | 0 | 0 | 0 | -10 | 0 | 128 | 0.13
Cc1ccc(Cl)c(OCC(=O)Nc2ccccc2N2CCCCC2)c1 | 0 | 0 | 0 | -10 | 0 | 123 | 0.15
NC(=O)C1(Nc2ccccc2)CCCC1 | - | - | - | 0 | - | - | -
COc1ccc(OC)c(-c2csc(NC(=O)C3=COCCO3)n2)c1 | 0 | 0 | 0 | -9.1 | 0 | 91 | 0
CN(c1ccccc1)S(=O)(=O)c1ccc(NC(=O)c2nc(S(C)(=O)=O)ncc2Cl)cc1 | 0 | 0 | 0 | -9 | 0 | 106 | 0.15
C/C(=N\Nc1cc(C)nc(-c2ccccc2O)n1)c1ccccc1O | 10 | 0 | 0 | -9.1 | 0 | 106 | 0
COc1ccc(C=NN=C2c3ccccc3-c3ccccc32)cc1OC | - | - | - | 0 | - | - | -
CCC(C(=O)NCCC1=CCCCC1)n1nc(C)c2c(C)n(-c3ccccc3)nc2c1=O (stereo not drawn) | 0 | 0 | 0 | -8.8 | 0 | 89 | 0
